Experimental data as given in ChEMBL document CHEMBL1671701, “Discovery of potent small-molecule inhibitors of multidrug-resistant Plasmodium falciparum using a novel miniaturized high-throughput luciferase-based assay” (Antimicrob Agents Chemother, 2010).

Experiments:
[1] = Cytotoxicity activity against human HAEC cells after 24 hrs; type: cell-based
[2] = system: HepG2; test: Cytotoxicity activity against human HepG2 cells after 24 hrs; type: cell-based; details: HepG2, 24 h
[3] = system: Plasmodium falciparum; test: Antiplasmodial activity against Plasmodium falciparum 3D7 infected in RBCs by firefly luciferase reporter gene assay; type: functional, organism-based; details: Plasmodium falciparum, 3D7
In short: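 Sorbitol-synchronised 3D7 expressing firefly luciferase from the HRPII promoter, at 1% late-ring parasitemia and 3% hematocrit in RPMI/albumax II medium. Sixteen 2-fold dilutions from 17 μM to 0.5 nM, 48 h at 37°C under 5% O2/5% CO2/N2. Bright-Glo luminescence is normalised to untreated infected and uninfected-RBC wells. IC50 by four-parameter logistic fit.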

[4] = system: Plasmodium falciparum; test: Antiplasmodial activity against multidrug-resistant Plasmodium falciparum TM90C2B by SYBR Green 1-based fluorescence assay; type: functional, organism-based
In short: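 Resistant TM90C2B parasites are treated over a dose range and growth is read as SYBR green I fluorescence. IC50 comes from a fit of the log dose-response relationship, as the mean of at least three separate experiments.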

[5] = system: Plasmodium falciparum; test: Antiplasmodial activity against Plasmodium falciparum 3D7 by SYBR Green 1-based fluorescence assay; type: functional, organism-based

| Compound | IC50 [1] | IC50 [2] | IC50 [3] | IC50 [4] | IC50 [5] |
| --- | --- | --- | --- | --- | --- |
| CC(=O)N(C1=C(N(C)C)C(=O)c2ccccc2C1=O)c1ccc(Cl)cc1 | 41000 nM | 8100 nM | 14 nM | – | – |
| COc1cccc(N(C(C)=O)C2=C(N(C)C)C(=O)c3ccccc3C2=O)c1 | 11000 nM | 13000 nM | 5.3 nM | 31 nM | 35 nM |
| CC(=O)N(C1=C(N(C)C)C(=O)c2ccccc2C1=O)c1cccc(Cl)c1 | 45000 nM | 5100 nM | 14 nM | 72 nM | 140 nM |
